Experimental data published in ChEMBL document CHEMBL3992532, “Structure-Based Design of Macrocyclic Factor XIa Inhibitors: Discovery of the Macrocyclic Amide Linker” (J Med Chem, 2017).

Tests used:
Plasma kallikrein = Plasma kallikrein (Homo sapiens, UniProt P03952); assay: Inhibition of human plasma kallikrein using H-(D)-Pro-Phe-Arg-pNA as substrate after 10 to 120 mins at 37 degC by spectrophotometric method
In short: (§1)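 Purified human proteases, 37 °C; reaction started by adding enzyme to substrate (up to 4× Km) ± inhibitor; compound from DMSO, 1% DMSO final except where noted. […] Buffers: FXIa, chymotrypsin, tPA, plasmin, urokinase in 50 mM HEPES pH 7.4, 145 mM NaCl, 5 mM KCl, 0.1% PEG 8000; FXa, thrombin, trypsin, plasma kallikrein, aPC in 100 mM Na phosphate pH 7.4, 200 mM NaCl, 0.5% PEG 8000; FIXa in 50 mM Tris pH 7.4, 100 mM NaCl, 5 mM CaCl2, 0.5% PEG 8000, 2% DMSO.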

Prothrombin = Prothrombin (Homo sapiens, UniProt P00734); assay: Inhibition of human thrombin using pyroGlu-Pro-Arg-pNA as substrate after 10 to 120 mins at 37 degC by spectrophotometric method; in short: as §1
Coagulation factor X = Coagulation factor X (Homo sapiens, UniProt P00742); assay: Inhibition of human coagulation factor 10a using N-benzoyl-Ile-Glu-(OH,OMe)-Gly-Arg-pNA as substrate after 10 to 120 mins at 37 degC by spectrophotometric method; in short: as §1
Sequence of Coagulation factor X (P00742 41-179 limits assumed): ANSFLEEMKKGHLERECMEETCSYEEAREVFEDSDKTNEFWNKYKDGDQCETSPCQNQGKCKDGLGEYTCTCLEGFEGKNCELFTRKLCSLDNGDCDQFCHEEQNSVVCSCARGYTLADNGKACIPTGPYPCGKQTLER
Sequence of Coagulation factor X (P00742 235-488 limits assumed): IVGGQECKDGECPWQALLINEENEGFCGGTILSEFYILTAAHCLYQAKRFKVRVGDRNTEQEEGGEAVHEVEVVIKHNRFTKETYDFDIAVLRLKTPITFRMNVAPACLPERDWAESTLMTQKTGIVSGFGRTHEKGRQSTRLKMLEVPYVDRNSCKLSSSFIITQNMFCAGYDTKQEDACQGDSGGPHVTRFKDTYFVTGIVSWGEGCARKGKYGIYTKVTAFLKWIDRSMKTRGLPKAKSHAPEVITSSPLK

Plasminogen = Plasminogen (Homo sapiens, UniProt P00747); assay: Inhibition of human plasmin using H-(D)-Val-Leu-LyspNA as substrate after 10 to 120 mins at 37 degC by spectrophotometric method; in short: as §1
Sequence of Plasminogen (P00747 97-580 limits assumed): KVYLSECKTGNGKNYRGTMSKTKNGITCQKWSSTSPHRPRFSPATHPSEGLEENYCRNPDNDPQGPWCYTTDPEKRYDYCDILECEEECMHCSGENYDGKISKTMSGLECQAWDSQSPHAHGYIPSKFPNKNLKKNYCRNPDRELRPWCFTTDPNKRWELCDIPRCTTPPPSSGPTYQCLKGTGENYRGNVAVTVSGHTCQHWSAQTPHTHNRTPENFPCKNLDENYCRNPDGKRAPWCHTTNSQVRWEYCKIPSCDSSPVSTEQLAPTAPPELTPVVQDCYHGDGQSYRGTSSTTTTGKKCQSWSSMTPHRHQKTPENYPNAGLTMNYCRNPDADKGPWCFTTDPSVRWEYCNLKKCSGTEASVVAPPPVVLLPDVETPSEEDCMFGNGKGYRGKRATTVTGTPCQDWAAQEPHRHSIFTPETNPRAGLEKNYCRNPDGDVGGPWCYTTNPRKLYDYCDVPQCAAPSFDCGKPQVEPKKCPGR
Sequence of Plasminogen (P00747 581-810 limits assumed): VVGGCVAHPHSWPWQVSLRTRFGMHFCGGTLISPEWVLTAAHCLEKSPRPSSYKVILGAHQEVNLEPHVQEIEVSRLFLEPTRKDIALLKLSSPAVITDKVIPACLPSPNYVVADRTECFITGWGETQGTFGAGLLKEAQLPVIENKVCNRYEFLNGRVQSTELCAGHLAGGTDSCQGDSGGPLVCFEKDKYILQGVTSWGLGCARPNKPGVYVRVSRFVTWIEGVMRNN

[1] = Inhibition of human trypsin using N-benzoyl-Ile-Glu-(OH,OMe)-Gly-Arg-pNA as substrate after 10 to 120 mins at 37 degC by spectrophotometric method; in short: as §1
[2] = biological target: Tissue-type plasminogen activator (Homo sapiens, UniProt P00750); assay: Inhibition of human tissue plasminogen activator using methylsulfonyl-D-cyclohexylalanyl-GlyArg-pNA as substrate after 10 to 120 mins at 37 degC by spectrophotometric method; in short: as §1
Sequence of Tissue-type plasminogen activator (P00750 whole entry): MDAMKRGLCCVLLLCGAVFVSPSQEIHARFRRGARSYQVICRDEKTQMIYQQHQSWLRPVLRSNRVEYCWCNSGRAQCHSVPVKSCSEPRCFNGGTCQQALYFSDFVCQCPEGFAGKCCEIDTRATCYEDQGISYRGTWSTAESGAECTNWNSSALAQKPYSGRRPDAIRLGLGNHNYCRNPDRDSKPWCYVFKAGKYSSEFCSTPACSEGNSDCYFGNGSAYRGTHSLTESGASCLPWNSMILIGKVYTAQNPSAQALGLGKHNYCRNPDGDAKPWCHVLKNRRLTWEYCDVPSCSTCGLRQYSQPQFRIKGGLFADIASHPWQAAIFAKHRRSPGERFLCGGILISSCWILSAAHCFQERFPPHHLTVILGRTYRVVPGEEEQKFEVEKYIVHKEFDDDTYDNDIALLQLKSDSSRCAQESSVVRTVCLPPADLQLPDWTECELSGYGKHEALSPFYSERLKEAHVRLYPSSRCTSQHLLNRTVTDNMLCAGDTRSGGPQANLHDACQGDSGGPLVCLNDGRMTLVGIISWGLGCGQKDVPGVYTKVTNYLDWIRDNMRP

Coagulation factor XII = biological target: T1, Coagulation factor XII (Homo sapiens, UniProt P00748); assay: Inhibition of human coagulation factor 12a using H-(D)-CHT-Gly-Arg-pNA as substrate after 10 to 120 mins at 25 degC by spectrophotometric method
T1 sequence (P00748 whole entry): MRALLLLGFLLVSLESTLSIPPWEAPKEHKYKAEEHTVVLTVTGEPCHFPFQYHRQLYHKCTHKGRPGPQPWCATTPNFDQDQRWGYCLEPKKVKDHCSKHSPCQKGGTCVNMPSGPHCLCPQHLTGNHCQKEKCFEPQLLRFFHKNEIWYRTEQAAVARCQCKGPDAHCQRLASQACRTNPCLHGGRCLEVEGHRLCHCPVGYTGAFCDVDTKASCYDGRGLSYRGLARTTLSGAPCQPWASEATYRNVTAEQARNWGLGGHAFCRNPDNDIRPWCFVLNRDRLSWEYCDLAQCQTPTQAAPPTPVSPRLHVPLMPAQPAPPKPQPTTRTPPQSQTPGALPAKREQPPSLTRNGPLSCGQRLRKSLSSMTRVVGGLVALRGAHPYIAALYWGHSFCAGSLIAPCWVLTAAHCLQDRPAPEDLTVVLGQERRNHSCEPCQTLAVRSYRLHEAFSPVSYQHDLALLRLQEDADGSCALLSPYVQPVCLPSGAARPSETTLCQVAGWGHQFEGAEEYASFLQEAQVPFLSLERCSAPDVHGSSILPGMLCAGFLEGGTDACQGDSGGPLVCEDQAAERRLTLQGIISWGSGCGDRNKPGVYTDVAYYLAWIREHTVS

[3] = biological target: Urokinase-type plasminogen activator (Homo sapiens, UniProt P00749); assay: Inhibition of human urokinase using pyro-Glu-Gly-Arg-pNA as substrate after 10 to 120 mins at 37 degC by spectrophotometric method; in short: as §1
Coagulation factor VII = biological target: T2, Coagulation factor VII (Homo sapiens, UniProt P08709); assay: Inhibition of human coagulation factor 7a using H-(D)-Ile-Pro-Arg-pNA as substrate after 10 to 120 mins at 25 degC by spectrophotometric method
T2 sequence (P08709 whole entry): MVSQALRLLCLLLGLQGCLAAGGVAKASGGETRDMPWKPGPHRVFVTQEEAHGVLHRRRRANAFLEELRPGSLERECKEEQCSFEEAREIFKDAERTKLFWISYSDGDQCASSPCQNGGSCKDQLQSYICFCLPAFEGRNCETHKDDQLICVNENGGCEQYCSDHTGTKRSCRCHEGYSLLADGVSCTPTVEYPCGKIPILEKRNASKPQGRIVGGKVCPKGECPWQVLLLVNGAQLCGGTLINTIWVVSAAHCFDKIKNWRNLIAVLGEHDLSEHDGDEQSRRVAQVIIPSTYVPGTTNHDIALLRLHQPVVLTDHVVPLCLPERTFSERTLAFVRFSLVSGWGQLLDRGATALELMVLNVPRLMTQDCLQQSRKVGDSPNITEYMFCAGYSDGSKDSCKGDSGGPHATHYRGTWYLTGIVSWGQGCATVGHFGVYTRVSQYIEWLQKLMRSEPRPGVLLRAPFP

[4] = Inhibition of human chymotrypsin using MeO-SucArg-Pro-Tyr-pNA as substrate after 10 to 120 mins at 37 degC by spectrophotometric method; in short: as §1
Plasma = assay: Anticoagulant activity in human plasma assessed as concentration required to produce 50% increase in activated partial thromboplastin time; assay type: functional
In short: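 Citrated (one-tenth volume 0.11 M) plasma from healthy volunteers, spun 2,000 g 10 min, kept on ice; 10 mM DMSO stock diluted in plasma, up to 7 concentrations; aPTT on automated coagulometer, duplicates as mean ratio to baseline; EC1.5x (50% prolongation) by linear interpolation, as total plasma concentration.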

Coagulation factor XI = Coagulation factor XI (Homo sapiens, UniProt P03951); assay: Inhibition of human coagulation factor 11a using pyroGlu-Pro-Arg-pNA as substrate after 10 to 120 mins at 37 degC by spectrophotometric method; in short: as §1
Sequence of Coagulation factor XI (P03951 19-387 limits assumed): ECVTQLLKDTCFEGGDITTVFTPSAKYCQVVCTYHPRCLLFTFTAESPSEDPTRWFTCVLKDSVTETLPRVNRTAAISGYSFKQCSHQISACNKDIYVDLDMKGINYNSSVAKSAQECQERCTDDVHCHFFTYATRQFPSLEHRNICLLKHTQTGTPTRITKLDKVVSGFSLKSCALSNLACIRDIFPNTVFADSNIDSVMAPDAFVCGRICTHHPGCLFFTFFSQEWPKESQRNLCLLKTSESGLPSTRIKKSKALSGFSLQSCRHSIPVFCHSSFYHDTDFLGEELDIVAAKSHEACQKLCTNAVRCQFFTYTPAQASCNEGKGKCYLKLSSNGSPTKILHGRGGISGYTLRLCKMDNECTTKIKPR
Sequence of Coagulation factor XI (P03951 388-625 limits assumed): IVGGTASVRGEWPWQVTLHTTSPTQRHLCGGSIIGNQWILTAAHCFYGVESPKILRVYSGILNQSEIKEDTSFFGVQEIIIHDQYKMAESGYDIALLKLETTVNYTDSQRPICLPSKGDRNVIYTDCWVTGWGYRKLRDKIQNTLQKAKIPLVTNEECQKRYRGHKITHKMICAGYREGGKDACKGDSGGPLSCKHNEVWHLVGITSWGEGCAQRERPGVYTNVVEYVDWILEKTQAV

[5] = biological target: Vitamin K-dependent protein C (Homo sapiens, UniProt P04070); assay: Inhibition of human activated protein C using pyroGlu-Pro-Arg-pNA as substrate after 10 to 120 mins at 37 degC by spectrophotometric method; in short: as §1
Sequence of Vitamin K-dependent protein C (P04070 43-197 limits assumed): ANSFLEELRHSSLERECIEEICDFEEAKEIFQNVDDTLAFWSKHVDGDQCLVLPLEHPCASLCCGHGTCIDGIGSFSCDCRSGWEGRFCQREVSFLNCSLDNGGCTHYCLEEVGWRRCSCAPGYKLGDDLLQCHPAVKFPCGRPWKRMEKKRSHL
Sequence of Vitamin K-dependent protein C (P04070 212-461 limits assumed): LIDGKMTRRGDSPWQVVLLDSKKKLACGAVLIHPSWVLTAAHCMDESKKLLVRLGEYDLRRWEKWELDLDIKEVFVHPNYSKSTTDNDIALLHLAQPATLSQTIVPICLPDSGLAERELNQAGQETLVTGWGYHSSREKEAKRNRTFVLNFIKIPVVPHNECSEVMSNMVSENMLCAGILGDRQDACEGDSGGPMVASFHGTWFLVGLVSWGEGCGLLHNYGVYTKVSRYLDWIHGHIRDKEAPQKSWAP

Coagulation factor IX = Coagulation factor IX (Homo sapiens, UniProt P00740); assay: Inhibition of human coagulation factor 9a using methylsulfonyl-D-cyclohexylglycyl-Gly-Arg-AMC as substrate after 10 to 120 mins at 37 degC by spectrophotometric method; in short: as §1
Sequence of Coagulation factor IX (P00740 47-191 limits assumed): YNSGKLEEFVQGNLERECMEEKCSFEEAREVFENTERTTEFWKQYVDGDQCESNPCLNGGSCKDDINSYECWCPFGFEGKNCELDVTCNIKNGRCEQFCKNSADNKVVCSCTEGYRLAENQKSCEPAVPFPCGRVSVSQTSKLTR
Sequence of Coagulation factor IX (P00740 227-461 limits assumed): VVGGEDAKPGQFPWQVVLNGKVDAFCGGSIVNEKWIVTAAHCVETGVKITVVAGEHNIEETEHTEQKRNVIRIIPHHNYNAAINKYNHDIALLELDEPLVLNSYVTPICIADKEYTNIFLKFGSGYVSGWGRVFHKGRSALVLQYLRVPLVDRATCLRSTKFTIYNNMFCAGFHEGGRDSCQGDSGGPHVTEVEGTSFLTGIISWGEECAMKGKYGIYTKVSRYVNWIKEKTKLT

[6] = Half life in dog liver microsomes; assay type: ADME, Canis lupus familiaris, microsome
[7] = Half life in human liver microsomes; assay type: ADME, microsome
[8] = Volume of distribution at steady state in Beagle dog at 0.2 mg/kg, iv administered as 10 mins infusion or 0.23 mg/kg, po via gavage administered as cassette dose by LC-MS/MS method; assay type: ADME, organism-based, Canis lupus familiaris; conditions: in vivo, read-out: Vdss
In short: (§2)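 Dog PK vehicles as footnoted: iv in 70% PEG 400/20% water/10% ethanol; po either 70% PEG 400/20% TPGS/10% ethanol or the same PEG 400/water/ethanol vehicle used for iv.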

[9] = Half life in Beagle dog at 0.2 mg/kg, iv administered as 10 mins infusion or 0.23 mg/kg, po via gavage administered as cassette dose by LC-MS/MS method; assay type: ADME, organism-based, Canis lupus familiaris; conditions: in vivo; in short: as §2
Canis familiaris [10] = assay: AUC in Beagle dog at 0.23 mg/kg, po administered via gavage as cassette dose by LC-MS/MS method; assay type: ADME, organism-based, Canis lupus familiaris; conditions: in vivo; in short: as §2
[11] = Protein binding in dog plasma; assay type: ADME, cell-free, Canis lupus familiaris; conditions: read-out: PPB (converted)
Canis familiaris [12] = assay: Oral bioavailability in Beagle dog at 0.23 mg/kg administered via gavage as cassette dose by LC-MS/MS method; assay type: ADME, organism-based, Canis lupus familiaris; conditions: in vivo; in short: as §2
Canis familiaris [13] = assay: Oral bioavailability in Beagle dog at 0.42 mg/kg administered via gavage as cassette dose by LC-MS/MS method; assay type: ADME, organism-based, Canis lupus familiaris; conditions: in vivo; in short: as §2
[14] = Half life in Beagle dog at 0.21 mg/kg, iv administered as 10 mins infusion or 0.42 mg/kg, po via gavage administered as cassette dose by LC-MS/MS method; assay type: ADME, organism-based, Canis lupus familiaris; conditions: in vivo; in short: as §2
Canis familiaris [15] = assay: AUC in Beagle dog at 0.42 mg/kg, po administered via gavage as cassette dose by LC-MS/MS method; assay type: ADME, organism-based, Canis lupus familiaris; conditions: in vivo; in short: as §2
[16] = Volume of distribution at steady state in Beagle dog at 0.21 mg/kg, iv administered as 10 mins infusion or 0.42 mg/kg, po via gavage administered as cassette dose by LC-MS/MS method; assay type: ADME, organism-based, Canis lupus familiaris; conditions: in vivo, read-out: Vdss; in short: as §2

Sequence of Plasma kallikrein (P03952 20-390 limits assumed): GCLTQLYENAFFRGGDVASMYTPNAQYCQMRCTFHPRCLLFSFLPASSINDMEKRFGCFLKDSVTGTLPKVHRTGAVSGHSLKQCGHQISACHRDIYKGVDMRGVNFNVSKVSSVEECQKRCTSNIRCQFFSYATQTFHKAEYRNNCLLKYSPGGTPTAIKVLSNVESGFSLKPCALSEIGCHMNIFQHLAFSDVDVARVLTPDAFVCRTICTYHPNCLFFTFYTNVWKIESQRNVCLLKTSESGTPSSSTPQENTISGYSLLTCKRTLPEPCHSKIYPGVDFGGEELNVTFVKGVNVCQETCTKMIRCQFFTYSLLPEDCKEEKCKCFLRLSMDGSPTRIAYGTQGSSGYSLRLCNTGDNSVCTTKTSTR
Sequence of Plasma kallikrein (P03952 391-638 limits assumed): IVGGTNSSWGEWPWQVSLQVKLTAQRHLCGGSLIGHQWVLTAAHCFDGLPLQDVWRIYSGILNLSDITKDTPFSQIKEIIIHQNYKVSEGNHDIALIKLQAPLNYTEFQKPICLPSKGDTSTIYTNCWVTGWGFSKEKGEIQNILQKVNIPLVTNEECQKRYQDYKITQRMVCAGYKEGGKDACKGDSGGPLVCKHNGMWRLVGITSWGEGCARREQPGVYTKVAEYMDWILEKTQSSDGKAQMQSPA

COC(=O)Nc1ccc(-c2nc([C@H](Cc3ccccc3)NC(=O)/C=C/c3cc(Cl)ccc3-n3cnnn3)[nH]c2Cl)cc1
Ki (Plasma kallikrein): 0.519 µM
Ki (Prothrombin): > 11.5 µM
Ki (Coagulation factor X): > 13.3 µM
Ki (Plasminogen): > 15.2 µM
Ki [1]: > 10 µM
Ki [2]: > 6.15 µM
Ki (Coagulation factor XII): > 3.05 µM
Ki [3]: > 15.1 µM
Ki (Coagulation factor VII): > 13.4 µM
Ki [4]: > 4.53 µM
EC1.5 (Plasma): 5.3 µM
Ki (Coagulation factor XI): 5.8 nM
Ki [5]: > 21.5 µM
Ki (Coagulation factor IX): > 27.1 µM

COC(=O)Nc1ccc2c(c1)NC(=O)CCCC[C@H](NC(=O)/C=C/c1cc(Cl)ccc1-n1cnnn1)c1nc-2c[nH]1
half-life [6]: > 2 h
Ki (Plasma kallikrein): 0.07 µM
half-life [7]: 1.5 h
Vd [8]: 0.8 L/kg
Ki (Prothrombin): > 11.5 µM
Ki (Coagulation factor X): > 13.3 µM
Ki (Plasminogen): > 15.2 µM
Ki [1]: 8.39 µM
half-life [9]: 1 h
Ki [2]: > 6.15 µM
Ki (Coagulation factor XII): > 3.05 µM
Ki [3]: > 15.1 µM
AUC (Canis familiaris [10]): 0.021 µM·h
Ki (Coagulation factor VII): 3.19 µM
Ki [4]: 3.94 µM
EC1.5 (Plasma): 0.3 µM
Ki (Coagulation factor XI): 1 nM
Ki [5]: > 21.5 µM
fraction unbound [11]: 0.098
Ki (Coagulation factor IX): > 27.1 µM
F (Canis familiaris [12]): 6%

COC(=O)Nc1ccc2c(c1)CCCCCC[C@H](NC(=O)/C=C/c1cc(Cl)ccc1-n1cnnn1)c1nc-2c[nH]1
half-life [6]: > 2 h
F (Canis familiaris [13]): 12%
half-life [14]: 3.2 h
EC1.5 (Plasma): >40 µM
AUC (Canis familiaris [15]): 0.458 µM·h
Ki (Coagulation factor XI): 87 nM
Vd [16]: 0.7 L/kg

COC(=O)Nc1ccc2c(c1)NCCC/C=C/C[C@H](NC(=O)/C=C/c1cc(Cl)ccc1-n1cnnn1)c1nc-2c[nH]1
half-life [7]: 0.283 h
Ki (Coagulation factor XI): 514 nM

COC(=O)Nc1ccc2c(c1)NC(=O)CC/C=C/C[C@H](NC(=O)/C=C/c1cc(Cl)ccc1-n1cnnn1)c1nc-2c(Cl)[nH]1
half-life [7]: 0.967 h
EC1.5 (Plasma): 0.28 µM
Ki (Coagulation factor XI): 0.03 nM

COC(=O)Nc1ccc2c(c1)NC(=O)CCCCC[C@H](NC(=O)/C=C/c1cc(Cl)ccc1-n1cnnn1)c1nc-2c(Cl)[nH]1
half-life [7]: 1.43 h
EC1.5 (Plasma): 0.92 µM
Ki (Coagulation factor XI): 0.47 nM

COC(=O)Nc1ccc2c(c1)CCCCCC[C@H](NC(=O)/C=C/c1cc(Cl)ccc1-n1cnnn1)c1nc-2c(Cl)[nH]1
EC1.5 (Plasma): 27 µM
Ki (Coagulation factor XI): 42 nM

COC(=O)Nc1ccc2c(c1)CCCCCCC[C@H](NC(=O)/C=C/c1cc(Cl)ccc1-n1cnnn1)c1nc-2c(Cl)[nH]1
EC1.5 (Plasma): 34 µM
Ki (Coagulation factor XI): 68 nM

C=CC[C@H](NC(=O)/C=C/c1cc(Cl)ccc1-n1cnnn1)c1nc(-c2ccc(NC(=O)OC)cc2NC(=O)CC)c[nH]1
half-life [7]: 0.2 h
EC1.5 (Plasma): 21 µM
Ki (Coagulation factor XI): 27 nM
